The target of one data set is D-amino-acid oxidase (Homo sapiens, UniProt P14920). Nature of the data set: Inhibition of recombinant human DAAO expressed in HEK cells using D-serine as substrate assessed as formation of alpha-keto acid, ammonia, […] after 20 mins by horseradish peroxidase/o-phenylenediamine-based assay. Set-up: species or system HEK293. In short, it runs like this: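 Human DAAO from HEK cells: lysate in 50 mM Tris pH 8.5 with 100 µM FAD, sonicated, then ion-exchange purified with a 0–0.5 M NaCl gradient. […] Enzyme set to give 2.0 mOD/min uninhibited. Rate read as absorbance change at 411 nm. Mean ± SD of ≥4 experiments in most cases.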
Sequence of D-amino-acid oxidase (P14920 whole entry): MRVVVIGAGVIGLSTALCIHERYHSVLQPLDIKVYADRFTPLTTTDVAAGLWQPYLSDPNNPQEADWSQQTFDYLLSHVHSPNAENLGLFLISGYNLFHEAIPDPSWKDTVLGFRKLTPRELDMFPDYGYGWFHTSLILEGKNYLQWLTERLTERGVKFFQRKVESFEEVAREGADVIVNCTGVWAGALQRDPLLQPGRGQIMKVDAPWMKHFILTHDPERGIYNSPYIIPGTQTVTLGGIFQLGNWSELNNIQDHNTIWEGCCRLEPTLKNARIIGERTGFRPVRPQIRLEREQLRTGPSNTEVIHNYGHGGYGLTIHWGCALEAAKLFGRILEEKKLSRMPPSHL

Data set [1] can be described thus: Metabolic stability in mouse liver microsomes assessed as compound remaining at 5 uM after 60 mins by LC/MS/MS analysis in presence of NADPH. Format: ADME. The settings on record: 1 h. In short, it runs like this: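 Mouse liver microsomes (0.5 mg/mL) with 5 µM test compound in 100 mM potassium phosphate pH 7.4 plus NADPH regenerating system (1.3 mM NADPH). Reaction started with microsomes, run in duplicate for 60 min, quenched with cold acetonitrile containing internal standard. Parent quantified by LC/MS/MS; cofactor-free controls included.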
In general terms: Liver microsomes are vesicles of endoplasmic reticulum, rich in cytochrome P450 enzymes.

The nature of data set [2]: Metabolic stability in mouse liver microsomes assessed as compound remaining at 5 uM after 60 mins by LC/MS/MS analysis in presence of UDPGA. The data set is classed as ADME. Conditions: 1 h. In short, it runs like this:
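Glucuronidation in mouse liver microsomes (0.5 mg/mL): 50 mM Tris-HCl pH 7.5, 8 mM MgCl2, 25 µg/mL alamethicin, pre-incubated at 37 °C. Started with 2 mM UDPGA (final), in duplicate, for 60 min. Quenched with cold acetonitrile plus internal standard; LC/MS/MS read-out, with cofactor-free controls.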

Data set [3] in a line: Volume of distribution in CD1 mouse at 10 mg/kg, iv. Format: ADME, organism-based. The settings on record: in vivo. In short, it runs like this:
(§1)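 Male CD1 mice, n = 3 per time point, dosed iv or po. About 1 mL blood taken by cardiac puncture into heparinized tubes, kept on wet ice, centrifuged 10 min at 800 g, 4 °C. Plasma stored at −80 °C; drug levels measured by HPLC–QTOF-MS.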

Data set [4] can be described thus: AUClast in CD1 mouse at 30 mg/kg, po. Format: ADME, organism-based. Set-up: dose 30 mg/kg, route oral, time 0 - last. The settings on record: in vivo. In short, it runs like this:
as §1

A short description of data set [5]: Tmax in CD1 mouse at 30 mg/kg, po. The data set is classed as ADME, organism-based. Conditions: in vivo. In short, it runs like this: as §1
For another data set, the system named is Mus musculus. The data set is described as follows: Dose normalized AUClast in CD1 mouse at 10 mg/kg, iv. Format: ADME, organism-based. The settings on record: in vivo. In short, it runs like this:
as §1

A short description of data set [6]: Cmax in CD1 mouse at 30 mg/kg, po. Set-up: dose 30 mg/kg, route oral. The data set is classed as ADME, organism-based. The settings on record: in vivo. The procedure, abridged:
as §1

Data set [7] is described as follows: Terminal half life in CD1 mouse at 10 mg/kg, iv. Format: ADME, organism-based. The settings on record: in vivo, read-out: beta t1/2 (converted). The procedure, abridged:
as §1

Bounds are passed on as bounds.

In general, IC50 refers to the concentration that inhibits the measured activity by half. Consider `O=c1[nH]c(=O)n(CCn2cnc3ccccc32)nc1O`, for which the IC50 on D-amino-acid oxidase amounted to 440 nM. With `CC(Cn1nc(O)c(=O)[nH]c1=O)c1ccccc1` (configuration not stated), the concentration for half-maximal inhibition (IC50) on D-amino-acid oxidase stood at 3300 nM. Turning to `O=c1[nH]c(=O)n(CCc2ccccc2)nc1O`, the Stability entry in data set [1] and in [2] was “>= 99%” each time. Further, the IC50 at D-amino-acid oxidase turned out to be 70 nM. In the case of `O=c1[nH]c(=O)n(CCc2ccc(-c3ccccc3)cc2)nc1O`, the 50% inhibitory concentration (IC50) on D-amino-acid oxidase worked out at 50 nM. Still for that read-out and setting: in the case of `O=c1[nH]c(=O)n(-c2ccccc2)nc1O` it was greater than 100000 nM. As to `O=c1[nH]c(=O)n(CCc2cccc(Oc3ccccc3)c2)nc1O`, the 50% inhibitory concentration (IC50) on D-amino-acid oxidase turned out to be 240 nM. Still for that read-out and setting: under `O=c1[nH]c(=O)n(CCn2cccn2)nc1O` stands 330 nM; under `Cc1ccc(CCn2nc(O)c(=O)[nH]c2=O)cc1`, 90 nM. As for `O=c1[nH]c(=O)n(CCc2ccccc2)cc1O`, the Stability result in [2] was “<= 1%”. In addition, the IC50 at D-amino-acid oxidase amounted to 80 nM. With `O=c1[nH]c(=O)n(CCCc2ccccc2)nc1O`, the half-inhibitory concentration (IC50) at D-amino-acid oxidase is 1700 nM. Broadly, the Vd is a proportionality between amount in the body and measured concentration, not a real space. A lower Vd goes with little distribution into tissue. The AUC(0-t) is the area under the concentration-time curve up to a stated or last time point. One may read the Tmax as the time from dosing to the highest level. In general, Cmax refers to the highest concentration seen after dosing. `O=c1[nH]nc(CCc2cc(F)cc(F)c2)cc1O` came in with a volume of distribution (Vd) in data set [3] of 0.5 L/kg. Moreover, the AUC(0-t) in data set [4] was 3900 ng·h/mL. The Stability in data set [1] is 92%. In addition, the Tmax in data set [5] was 15 min. The same compound returned an AUClast/dose in the data set on Mus musculus of 12.7 µg·h/mL. The same compound returned a Cmax in data set [6] of 6600 ng/mL. Besides, the half-life in data set [7] is 12 min. With `Cc1cccc(CCn2nc(O)c(=O)[nH]c2=O)c1`, the IC50 on D-amino-acid oxidase came out at 70 nM. The same measure, in the same setting: under `O=c1[nH]c(=O)n(CCc2ccc(O)cc2)nc1O` stands 110 nM; under `O=c1[nH]c(=O)n(CCc2ccc(Oc3ccccc3)cc2)nc1O`, 80 nM; under `O=c1[nH]c(=O)n(CCc2ccc(Cl)cc2)nc1O`, 40 nM. With `COc1cccc(CCn2nc(O)c(=O)[nH]c2=O)c1`, the IC50 on D-amino-acid oxidase turned out to be 120 nM. For `COc1ccc(CCn2nc(O)c(=O)[nH]c2=O)cc1`, the IC50 on D-amino-acid oxidase came to 120 nM. Still for that read-out and setting: in the case of `Cc1ccccc1CCn1nc(O)c(=O)[nH]c1=O` it was 80 nM.
